From ChEMBL document CHEMBL1799960, “Diadenosine 5',5''-(boranated)polyphosphonate analogues as selective nucleotide pyrophosphatase/phosphodiesterase inhibitors” (J Med Chem, 2010)
Active and inactive are the calls of the source. The calls are words filed in the database; no cut-off is given here.

What was measured:
[1] = target: T1, P2Y purinoceptor 11 (Homo sapiens) (UniProt Q96G91); assay: Agonist activity at GFP tagged-human P2Y11 receptor expressed in human 1321N1 cells assessed as elevation in calcium level at 50 uM after 30 mins by fluorescence spectrophotometric analysis; assay type: functional, cell-based
T1 sequence (whole entry): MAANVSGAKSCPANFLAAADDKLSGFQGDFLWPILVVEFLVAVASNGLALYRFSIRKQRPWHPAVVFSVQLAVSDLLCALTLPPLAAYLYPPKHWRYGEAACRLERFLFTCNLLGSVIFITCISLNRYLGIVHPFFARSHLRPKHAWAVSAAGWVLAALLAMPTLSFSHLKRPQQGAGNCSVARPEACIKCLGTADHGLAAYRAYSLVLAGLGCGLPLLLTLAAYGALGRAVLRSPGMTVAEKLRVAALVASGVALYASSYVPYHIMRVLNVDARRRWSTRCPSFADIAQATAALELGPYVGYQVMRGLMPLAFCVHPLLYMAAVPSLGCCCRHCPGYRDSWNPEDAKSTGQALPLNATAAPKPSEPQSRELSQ

[2] = target: T2, Ectonucleoside triphosphate diphosphohydrolase 3 (Homo sapiens) (UniProt O75355); assay: Activity of human NTPDase3 expressed in COS7 cells assessed as amount of inorganic phosphate released using ATP as the substrate at 100 uM after 15 mins by malachite green reagent method; assay type: cell-based; details: COS-7
T2 sequence (whole entry): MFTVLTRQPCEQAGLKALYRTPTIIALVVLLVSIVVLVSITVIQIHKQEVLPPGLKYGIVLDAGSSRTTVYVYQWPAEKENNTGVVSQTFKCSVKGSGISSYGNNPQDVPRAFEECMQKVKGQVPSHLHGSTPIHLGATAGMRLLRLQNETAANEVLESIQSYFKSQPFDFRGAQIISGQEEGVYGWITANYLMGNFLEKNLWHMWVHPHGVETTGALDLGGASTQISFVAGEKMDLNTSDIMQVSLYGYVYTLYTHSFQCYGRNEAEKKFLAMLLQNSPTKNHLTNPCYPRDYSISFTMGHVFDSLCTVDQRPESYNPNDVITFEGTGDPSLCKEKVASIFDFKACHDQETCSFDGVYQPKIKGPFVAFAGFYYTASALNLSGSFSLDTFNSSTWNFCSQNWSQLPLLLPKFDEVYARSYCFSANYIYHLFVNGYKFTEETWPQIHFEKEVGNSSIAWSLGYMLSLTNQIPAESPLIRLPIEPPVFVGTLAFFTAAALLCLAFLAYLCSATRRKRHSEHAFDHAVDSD
How it was run: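 Crude membrane-enriched protein extract of transiently transfected COS-7 cells, preincubated 3 min at 37 °C in Tris-Ringer buffer pH 7.3. Reaction started with 100 μM ATP, or with the analogue alone at 100 μM to test it as substrate. Stopped after 15 min with malachite green reagent; released Pi read at 630 nm. Mean ± SD, n = 3.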

Row | Activity [1] | Activity [2] [%] | Compound
1 | inactive | 1.8 | Nc1ncnc2c1ncn2[C@H]1C[C@H](O)[C@@H](COP(=O)(O)CP(=O)(O)OP(=O)(O)CP(=O)(O)OC[C@H]2O[C@@H](n3cnc4c(N)ncnc43)C[C@@H]2O)O1
2 |  | 5.3 | Nc1ncnc2c1ncn2[C@@H]1O[C@H](COP(=O)(O)CP(=O)(O)OP(=O)(O)CP(=O)(O)OC[C@H]2O[C@@H](n3cnc4c(N)ncnc43)[C@H](O)[C@@H]2O)[C@@H](O)[C@H]1O
3 | inactive |  | BP(=O)(OP(=O)(O)CP(=O)(O)OC[C@H]1O[C@@H](n2cnc3c(N)ncnc32)C[C@@H]1O)OP(=O)(O)CP(=O)(O)OC[C@H]1O[C@@H](n2cnc3c(N)ncnc32)C[C@@H]1O
